Data taken from ChEMBL document CHEMBL4680130, “Substituted 4-phenylthiazoles: Development of potent and selective A, A and dual A/A adenosine receptor antagonists” (Eur J Med Chem, 2020).

Key:
Adenosine receptor A2a [1] = target: Adenosine receptor A2a (Rattus norvegicus, UniProt P30543); assay: Displacement of [3H]MSX2 from adenosine receptor A2A in rat brain striatum membranes incubated for 30 mins by radioligand competition assay; assay type: cell membranes, Cell membrane
Adenosine receptor A1 [2] = target: T1, Adenosine receptor A1 (Rattus norvegicus, UniProt P25099); assay: Displacement of [3H]CCPA from adenosine receptor A1 in rat brain cortex membranes incubated for 90 mins by radioligand competition assay; assay type: cell membranes, Cell membrane
T1 sequence (P25099 whole entry): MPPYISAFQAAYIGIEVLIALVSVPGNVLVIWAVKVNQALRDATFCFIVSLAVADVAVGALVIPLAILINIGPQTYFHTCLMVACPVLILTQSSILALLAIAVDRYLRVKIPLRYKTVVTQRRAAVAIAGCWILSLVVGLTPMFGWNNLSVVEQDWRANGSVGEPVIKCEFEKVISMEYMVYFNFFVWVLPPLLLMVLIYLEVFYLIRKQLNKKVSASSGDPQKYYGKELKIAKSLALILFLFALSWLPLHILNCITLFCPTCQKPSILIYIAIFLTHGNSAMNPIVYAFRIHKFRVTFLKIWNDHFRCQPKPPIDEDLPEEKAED

Adenosine receptor A1 [3] = target: T2, Adenosine receptor A1 (Homo sapiens, UniProt P30542); assay: Displacement of [3H]CCPA from human adenosine receptor A1 expressed in CHO cell membranes incubated for 90 mins by radioligand competition assay; set-up: species or system Cell membrane
T2 sequence (P30542 whole entry): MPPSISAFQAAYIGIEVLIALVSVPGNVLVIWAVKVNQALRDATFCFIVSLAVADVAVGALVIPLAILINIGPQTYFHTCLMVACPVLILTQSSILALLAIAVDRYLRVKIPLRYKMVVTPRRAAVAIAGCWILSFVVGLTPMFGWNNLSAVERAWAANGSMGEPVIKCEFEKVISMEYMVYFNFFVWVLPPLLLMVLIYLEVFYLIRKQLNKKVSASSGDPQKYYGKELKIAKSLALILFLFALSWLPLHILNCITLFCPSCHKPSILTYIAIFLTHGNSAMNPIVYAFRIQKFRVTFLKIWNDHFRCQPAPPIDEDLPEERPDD

Adenosine receptor A3 = target: T3, Adenosine receptor A3 (Homo sapiens, UniProt P0DMS8); assay: Displacement of [3H]PSB-11 from human adenosine receptor A3 expressed in CHO cell membranes incubated for 60 mins by radioligand competition assay; set-up: species or system Cell membrane
T3 sequence (P0DMS8 whole entry): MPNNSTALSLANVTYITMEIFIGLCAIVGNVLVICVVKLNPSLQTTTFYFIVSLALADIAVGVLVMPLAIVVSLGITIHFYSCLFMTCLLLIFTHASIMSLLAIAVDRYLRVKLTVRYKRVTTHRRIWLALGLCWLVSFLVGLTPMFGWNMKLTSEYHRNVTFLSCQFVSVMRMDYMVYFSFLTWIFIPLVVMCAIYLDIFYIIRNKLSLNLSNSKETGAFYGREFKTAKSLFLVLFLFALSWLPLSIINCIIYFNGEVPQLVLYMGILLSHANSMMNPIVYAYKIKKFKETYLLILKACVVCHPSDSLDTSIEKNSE

Adenosine receptor A1 [4] = target: T1, Adenosine receptor A1; assay: Displacement of [3H]DPCPX from rat brain cortical membrane A1AR in absence of GTP by scintillation counting analysis; assay type: cell membranes, Cortex, Cell membrane
Adenosine receptor A1 [5] = target: T1, Adenosine receptor A1; assay: Displacement of [3H]DPCPX from rat brain cortical membrane A1AR in presence of 100 uM of GTP by scintillation counting analysis; assay type: cell membranes, Cortex, Cell membrane
Adenosine receptor A2b = target: T4, Adenosine receptor A2b (Homo sapiens, UniProt P29275); assay: Displacement of [3H]PSB-603 from human adenosine receptor A2B expressed in CHO cell membranes incubated for 75 mins by radioligand competition assay; set-up: species or system Cell membrane
T4 sequence (P29275 whole entry): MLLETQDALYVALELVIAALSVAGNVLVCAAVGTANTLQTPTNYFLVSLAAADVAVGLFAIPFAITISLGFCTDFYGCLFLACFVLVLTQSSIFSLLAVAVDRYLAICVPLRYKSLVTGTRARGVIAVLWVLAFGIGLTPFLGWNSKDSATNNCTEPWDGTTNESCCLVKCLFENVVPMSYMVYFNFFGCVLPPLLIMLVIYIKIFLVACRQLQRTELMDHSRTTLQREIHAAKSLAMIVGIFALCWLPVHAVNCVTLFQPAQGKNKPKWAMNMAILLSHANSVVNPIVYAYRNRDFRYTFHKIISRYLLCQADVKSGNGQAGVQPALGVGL

Adenosine receptor A1 [6] = target: T1, Adenosine receptor A1; assay: Displacement of [3H]CCPA from rat adenosine receptor A1 by radioligand competition assay
How it was run: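 A1 competition binding with [3H]CCPA, 0.5 nM. Membranes: CHO cells expressing human A1, or rat brain cortex. Membranes preincubated 20 min with adenosine deaminase (2 U/mL per mg protein). Incubation 90 min at rt in 50 mM Tris-HCl pH 7.4 with 2.5% final DMSO. Nonspecific binding defined by 10 µM 2-chloroadenosine. GF/B filtration, scintillation counting.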

Adenosine receptor A1 [7] = target: T1, Adenosine receptor A1; assay: Displacement of [3H]DPCPX from rat adenosine receptor A1 by radioligand competition assay
How it was run: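 Rat brain cortical membranes, [3H]DPCPX 0.4 nM. Nonspecific binding defined by 10 μM DPCPX. Curves run with and without 100 μM GTP. Incubation 90 min at rt in 50 mM Tris-HCl pH 7.4, after 20 min adenosine deaminase preincubation. Filtration, then scintillation counting. GTP shift is the IC50 with GTP divided by the IC50 without GTP.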

Adenosine receptor A2a [8] = target: Adenosine receptor A2a (Homo sapiens, UniProt P29274); assay: Displacement of [3H]MSX2 from human adenosine receptor A2A expressed in HEK293 cell membranes incubated for 30 mins by radioligand competition assay; set-up: species or system Cell membrane
Sequence of Adenosine receptor A2a (Homo sapiens, UniProt P29274) (P29274 whole entry): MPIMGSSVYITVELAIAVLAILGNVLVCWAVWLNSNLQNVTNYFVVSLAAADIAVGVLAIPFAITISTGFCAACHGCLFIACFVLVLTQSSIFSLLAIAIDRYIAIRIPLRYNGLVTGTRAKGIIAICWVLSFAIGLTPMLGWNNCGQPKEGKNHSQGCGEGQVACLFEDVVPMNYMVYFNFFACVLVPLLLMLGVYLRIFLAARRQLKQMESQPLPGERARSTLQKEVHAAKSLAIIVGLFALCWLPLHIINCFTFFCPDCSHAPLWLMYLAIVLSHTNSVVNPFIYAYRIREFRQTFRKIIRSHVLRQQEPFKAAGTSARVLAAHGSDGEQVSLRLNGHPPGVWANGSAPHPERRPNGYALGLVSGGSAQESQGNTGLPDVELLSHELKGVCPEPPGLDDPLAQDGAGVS

[9] = target: T5, Adenosine receptor A2b (Homo sapiens) (UniProt P29275); assay: Displacement of [3H]PSB-603 from human adenosine receptor A2B expressed in CHO cell membranes at 0.1 uM incubated for 75 mins by radioligand competition assay relative to control; settings: Cell membrane
T5 sequence (whole entry): T4 sequence (P29275 whole entry)
How it was run: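 CHO membranes expressing human or rat A2B, [3H]PSB-603 0.3 nM. Nonspecific binding defined by 10 µM DPCPX. Preincubated 20 min with adenosine deaminase, then 75 min at rt in Tris-HCl pH 7.4 with 2.5% DMSO. Filters washed with ice-cold 50 mM Tris-HCl containing 0.1% BSA; scintillation counting.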

Sequence of Adenosine receptor A2a (Rattus norvegicus, UniProt P30543) (P30543 whole entry): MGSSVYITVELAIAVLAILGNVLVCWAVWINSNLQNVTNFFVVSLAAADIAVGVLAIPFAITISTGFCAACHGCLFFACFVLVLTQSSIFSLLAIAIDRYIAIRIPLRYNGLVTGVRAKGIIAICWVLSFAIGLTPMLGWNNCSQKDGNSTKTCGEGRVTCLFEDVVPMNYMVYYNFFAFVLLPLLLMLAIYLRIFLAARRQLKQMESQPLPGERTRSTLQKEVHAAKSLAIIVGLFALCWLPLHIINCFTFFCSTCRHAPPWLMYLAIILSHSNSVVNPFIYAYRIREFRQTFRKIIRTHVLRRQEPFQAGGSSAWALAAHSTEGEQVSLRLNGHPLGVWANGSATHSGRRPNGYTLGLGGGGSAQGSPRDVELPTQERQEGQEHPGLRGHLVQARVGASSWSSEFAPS

SMILES	Ki (Adenosine receptor A2a [1]) [nM]	Ki (Adenosine receptor A1 [2]) [nM]	Ki (Adenosine receptor A1 [3]) [nM]	Ki (Adenosine receptor A3) [nM]	IC50 (Adenosine receptor A1 [4]) [nM]	IC50 (Adenosine receptor A1 [5]) [nM]	Ki (Adenosine receptor A2b) [nM]	Ki (Adenosine receptor A1 [6]) [nM]	Ki (Adenosine receptor A1 [7]) [nM]	Ki (Adenosine receptor A2a [8]) [nM]	inhibition [9] [%]
O=C(Nc1nc(-c2ccccc2)c(C(=O)c2ccc(F)cc2F)s1)c1ccccc1	> 1000	2.79	55.3	67.8	3.15	3.14	> 100	2.79	2.93	77.7	–
O=C(Nc1nc(-c2ccccc2)c(C(=O)c2ccc(Cl)cc2)s1)c1ccccc1	1670	0.939	24.4	428	0.0929	0.0981	> 100	0.939	0.0867	39.1	–
Cc1ccc(C(=O)c2sc(NC(=O)c3ccco3)nc2-c2ccccc2)cc1	1210	0.348	7.57	42.2	0.067	0.084	> 100	0.348	0.0628	> 1000	2
